# Compounds with a hit are over-represented: about 9.2% of the library has one in this group of screens.
# HCT116 PTEN-null: growth suppression of PTEN-null HCT116, primary screen, cell-based, CellTiter-Glo | HCT116 PTEN-null viability, 60 h; stronger effect = lower value | viability, % at 10 µM | 140,000 compounds, 1.2% hits;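 active means viability at or below a set limit, 4 SD under the median of all tested compounds, cut at about 3.7% in these data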;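 further: PTEN knockout HCT116 line with beta catenin targeted HCT116 as companion control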
# Autophagy mod: autophagy modulators in MEF cells, primary screen, imaging, high-content, MEF GFP-LC3; AID 463193, 2010; MEF GFP-LC3 puncta imaging; test concentration mostly 10 µM; 190,000 compounds, 0.98% hits; calls only at 10 µM (by protocol);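 active means percentage of spot-positive cells more than 3 SD above its plate mean, without a fluorescence outlier flag or 80% toxicity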;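 further: spot-positive cell cutoff set from DMSO-treated cells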
# L major viab: Leishmania major promastigote growth inhibition, primary screen | Leishmania major promastigotes, resazurin fluorescence viability | inhibition, % at 10 µM | 200,000 compounds, 9% hits | AID 1063, 2008; in the data active means inhibition above about 50%;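 further: promastigotes grown with compound for 44 hours at 28 °C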
# HCT116 bCat-KO: primary screen for growth suppressors in beta-catenin knockout HCT116 cells (colon tumor, human); HCT116 beta-catenin knockout viability, CellTiter-Glo, 60 h; stronger effect = lower value; viability, % at 10 µM; 140,000 compounds, 1.5% hits; AID 818, 2007;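 active means viability at or under a set limit, the compound median less 4 SD, cut at about 6% in these data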;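 further: 0% = Hyamine 1622 control at 20 µM and 100% = untreated cell control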
# Dynein cargo inh: inhibitors of GR-EGFP nuclear translocation, primary screen, dynein cargo transport inhibitor project, imaging, high-content, 3617.4 mouse cells | 220,000 compounds, 0.47% hits | AID 1381, 2008 | z-score, hits read low | test concentration mostly 20 µM; stimulated with dexamethasone, 1 µM; stronger effect = lower value;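 active means plate z-score of nuclear minus cytoplasmic receptor signal below a set negative limit, without overly bright fluorescence or cell loss, cut at about -3.5 in these data, passing the limit was not always enough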;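 further: z-score of nuclear minus cytoplasmic ring GR-EGFP intensity difference per well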
#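 Schedule: 48 h induction, then 1 h compound, then 30 min agonist, 37 °C. Buffer or medium: tetracycline-free induction medium containing charcoal-stripped FBS. Reagent: 1.0 µM final dexamethasone stimulus. Evaluation: nuclear versus cytoplasmic GR-EGFP signal, averaged per well. Signal: high-content fluorescence imaging after fixation.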
# * = called active by the depositor; i = inactive; · = no result shown; + = active, no number.
SMILES,HCT116 PTEN-null,Autophagy mod,L major viab,HCT116 bCat-KO,Dynein cargo inh
O=C(N/N=C/c1cc(Br)cc(Br)c1O)c1ccncc1,·,i,96*,·,0.014
CCOC(=O)N1CCC(NS(=O)(=O)c2ccc(C)c(Cl)c2)CC1,·,·,·,·,-0.35
CC(C)(C)c1ccc(Cn2cnc(-c3ccc([N+](=O)[O-])cc3)c2)cc1,48,i,89*,33,-0.17
O=C(Cc1ccccc1F)Nc1nc(-c2cccs2)cs1,75,i,20,90,0.12
C=C1CCC2C(C)(C)[C@H](O)CC[C@@]2(C)[C@@H]1COc1cc(=O)oc2ccccc12 (some centres undefined),61,i,98*,80,0.041
C=CCC(C(=O)OC)(C(=O)OC)c1ccccc1[N+](=O)[O-],·,i,0,·,-0.6
Cc1ccc(NC(=O)CSc2ncccc2C(=O)Oc2cccc([N+](=O)[O-])c2)cc1Cl,99,i,70*,89,1.6
CCCCCCC(=O)Nc1ccc(C(=O)N/N=C/c2cccnc2)cc1,90,i,-3,95,0.018
CN(c1ccccc1)S(=O)(=O)c1ccc(C(=O)Nc2nnc(C3CC3)o2)cc1,·,i,98*,·,0.16
Cc1ccc(Nc2ncccc2C(=O)NCc2cccs2)c(C)c1,74,i,96*,79,0.042
Nc1ccc(Cc2ccc(N)c(O)c2)cc1O,·,i,99*,·,-0.74
O=C(NCc1ccco1)C1CCCN1C(=O)Nc1ccc(Cl)cc1 (centres undefined),·,i,-6,·,0.67
Cc1cccc(/C(N)=N/OC(=O)N2CCOCC2)c1,55,i,56*,60,0.12
O=S(=O)(NCc1cc(-c2ccccc2Cl)no1)c1ccccc1,94,i,79*,92,-0.22
COc1ccc(CCN2C(=O)CC(NNC(=O)c3ccccc3Br)C2=O)cc1OC (centres undefined),97,i,56*,95,0.75
O=C(Nc1ccc2oc(-c3ccccc3F)nc2c1)c1ccc2c(c1)OCCO2,29,i,66*,48,0.65
Cc1[nH][nH]c(=O)c1C(c1ccc(N(C)C)c(Br)c1)c1c(C)[nH][nH]c1=O,·,·,·,·,0.14
Cc1c(Cl)cccc1NC(=S)N1CCCN(Cc2ccc(F)cc2)C1,·,i,89*,·,-0.3
OC(COC(c1ccc(Cl)cc1)c1ccc(Cl)cc1)CN1CCc2ccccc2C1 (centres undefined),56,i,50,62,-0.7
CC(=O)c1ccc(C)cc1OC(=O)c1cccc(F)c1,·,i,-6,·,-0.6
CCCOc1ccccc1N/C(=N/c1nc(C)cc(C)n1)NC(=O)Nc1ccc(Cl)cc1,61,i,12,60,0.052
COc1ccc(C(C[N+](=O)[O-])c2c(-c3ccccc3)cc3ccccn23)c(OC)c1 (centres undefined),41,i,100*,37,-1.4
Cc1ccc2nc3c(cc(S(=O)(=O)c4ccccc4)c(=N)n3Cc3ccco3)c(=O)n2c1,·,i,81*,·,-0.54
CCOc1ccccc1NC(=O)C(NCC1(N2CCCCC2)CCCCC1)c1ccccc1 (centres undefined),·,+,66*,·,0.17
CCN(CC)CCCNCC(=O)Nc1ccc(OC)c(Cl)c1,·,·,·,·,3.3
SMILES,HCT116 PTEN-null,Autophagy mod,L major viab,HCT116 bCat-KO,Dynein cargo inh
COCCCNC(=O)CN(c1cc(Cl)ccc1OC)S(C)(=O)=O,·,i,-2,·,-0.54
[N-]=[N+]=NC1C[C@H](n2ccc(=O)[nH]c2=O)O[C@@H]1CO (some centres undefined),1.0*,i,-2,1.1*,-0.15
COc1cc(CN2CCC(CO)(CCOc3ccccc3)CC2)cc(OC)c1,·,·,·,·,1.2
O=[N+]([O-])c1ccc(O)c(/C=N/Nc2ccc(Cl)nn2)c1,8,i,100*,7,-0.22
O=C(O)/C=C/C(=O)NC1CCC(CC2CCC(NC(=O)/C=C/C(=O)O)CC2)CC1 (centres undefined),·,i,-6,·,-0.25
COc1ccc(C(c2nnnn2C2CCCC2)N2CCc3ccccc3C2)cc1OC (centres undefined),67,i,60*,67,0.4
N=C(N)N1CCN(Cc2ccccc2)CC1,·,i,-3,·,3.1
CC(C)SC1=NC(C)(C)C=C(/C=C/c2ccc(Cl)cc2Cl)N1,22,i,95*,19,0.15
Cc1ccc(C(=O)CSc2nnc(CNc3ccc(F)cc3)o2)cc1,·,i,-4,·,-0.49
COc1ccc(CN2CCN(CCCc3ccccc3)CC2)c(OC)c1,·,i,91*,·,0.7
CCN(CC)C(=O)c1nn(-c2ccccc2)c2c1C1CCC2(C)C1(C)C (centres undefined),·,i,24,·,-0.013
Cc1nc2ccccc2c(=O)n1/N=C/c1c(O)ccc2oc3c(c12)CCCC3,3.0*,i,5,4.9*,1.6
O=C(CSc1nnc2c3ccccc3c3ccccc3c2n1)Nc1ccccc1F,1.9*,i,17,2.2*,0.0039
Cc1ccc(Nc2c(-c3ccccn3)nc3ccc(C)cn23)cc1,·,i,101*,·,1.7
COc1cccc(CC2(CO)CCCN(CC3=Cc4cc(Cl)ccc4OC3)C2)c1 (centres undefined),·,i,-4,·,-0.035
Cc1cccc(NC(=S)N(CCCN2CCOCC2)Cc2ccco2)c1,·,i,6,·,0.17
O=C(NCc1ccccc1)C(=O)NCC(c1ccco1)N1CCN(c2ccccc2F)CC1 (centres undefined),·,i,12,·,0.46
O=C(Oc1c(Cl)cc(Cl)c2cccnc12)N1CCCCC1,76,i,9,68,0.78
CCOc1cc(/C=C(\C#N)C(=O)Nc2ccccc2[N+](=O)[O-])ccc1OCc1cccc2ccccc12,·,i,-2,·,-0.29
CCCCC(=O)NC(c1ccc([N+](=O)[O-])cc1)c1c(O)ccc2ccccc12 (centres undefined),16,i,100*,23,0.44
CCC(C)(C)n1nnnc1C(c1cccnc1)N1CCC(Cc2ccccc2)CC1 (centres undefined),·,i,90*,·,-0.39
Cc1ccc(/C=N/Nc2nc3ccccc3[nH]2)s1,72,i,57*,70,-0.56
N/C(=N\c1nc2c(c(=O)[nH]1)CCCC2)Nc1ccccc1,82,i,7,79,-1.2
CC1Cc2ccccc2N1CC(=O)NC(=O)NC1CCCCC1 (centres undefined),·,i,92*,·,-0.13

# Screening data (PubChem BioAssay)
